Source: ChEMBL document CHEMBL3046951, “Volatile constituents from the leaves of Callicarpa japonica Thunb. and their antibacterial activities” (2004)

Experiments:
Type in all cases: functional
Bacillus cereus [1] = experiment: Antimicrobial activity against Bacillus cereus ATCC 11778 assessed as growth inhibition rate at 215.04 mg/l after 72 hr by spectrophotometry; conditions: ATCC 11778, 72 h, read-out: GI
Procedure, shortened: (§1)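 Pure volatile compounds (purity >95%; one at 90%) were tested against B. cereus ATCC 11778. The strain was grown at 30 °C in nutrient broth for 24 h, then subcultured for 18 h. Optical density was read in a Bioscreen C every 24 h for 72 h, with 10% Tween 80 as the control.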

Bacillus cereus [2] = experiment: Antimicrobial activity against Bacillus cereus ATCC 11778 assessed as growth inhibition rate at 107.52 mg/l after 72 hr by spectrophotometry; conditions: ATCC 11778, 72 h, read-out: GI; procedure, shortened: as §1
Bacillus cereus [3] = experiment: Antimicrobial activity against Bacillus cereus ATCC 11778 assessed as growth inhibition rate at 61.12 mg/l after 72 hr by spectrophotometry; conditions: ATCC 11778, 72 h, read-out: GI; procedure, shortened: as §1
Salmonella typhimurium [4] = experiment: Antimicrobial activity against Salmonella enterica subsp. enterica serovar Typhimurium ATCC 14028 assessed as growth inhibition rate at 107.52 mg/l after 72 hr by spectrophotometry; conditions: ATCC 14028, 72 h, read-out: GI
Procedure, shortened: (§2)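 Salmonella Typhimurium ATCC 14028 grown in nutrient broth at 30 °C, precultured 24 h, then subcultured 1:100 for 18 h before testing. Single volatile compounds (>95% pure) were added. OD was read every 24 h over 72 h in a Bioscreen C, with 10% Tween 80 as the comparison control.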

Salmonella typhimurium [5] = experiment: Antimicrobial activity against Salmonella enterica subsp. enterica serovar Typhimurium ATCC 14028 assessed as growth inhibition rate at 215.04 mg/l after 72 hr by spectrophotometry; conditions: ATCC 14028, 72 h, read-out: GI; procedure, shortened: as §2
Salmonella typhimurium [6] = experiment: Antimicrobial activity against Salmonella enterica subsp. enterica serovar Typhimurium ATCC 14028 assessed as growth inhibition rate at 61.12 mg/l after 72 hr by spectrophotometry; conditions: ATCC 14028, 72 h, read-out: GI
Salmonella typhimurium [7] = experiment: Antimicrobial activity against Salmonella enterica subsp. enterica serovar Typhimurium ATCC 14028 assessed as growth inhibition rate at 21.52 mg/l after 72 hr by spectrophotometry; conditions: ATCC 14028, 72 h, read-out: GI; procedure, shortened: as §2
Salmonella typhimurium [8] = experiment: Antimicrobial activity against Salmonella enterica subsp. enterica serovar Typhimurium ATCC 14028 assessed as growth inhibition rate at 6.12 mg/l after 72 hr by spectrophotometry; conditions: ATCC 14028, 72 h, read-out: GI
Vibrio parahaemolyticus [9] = experiment: Antimicrobial activity against Vibrio parahaemolyticus ATCC 33844 assessed as growth inhibition rate at 6.12 mg/l after 72 hr by spectrophotometry; conditions: ATCC 33844, 72 h, read-out: GI
Listeria monocytogenes [10] = experiment: Antimicrobial activity against Listeria monocytogenes ATCC 19111 assessed as growth inhibition rate at 247 mg/l after 72 hr by spectrophotometry; conditions: ATCC 19111, 72 h, read-out: GI
Procedure, shortened: (§3)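 L. monocytogenes was grown at 30 °C in tryptic soy broth, subcultured for 18 h, and exposed to pure volatile compounds (>95% purity). Growth was followed by Bioscreen C optical density every 24 h for 72 h against a 10% Tween 80 control.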

Escherichia coli [11] = experiment: Antimicrobial activity against Escherichia coli O157:H7 ATCC 43894 assessed as growth inhibition rate at 107.52 mg/l after 72 hr by spectrophotometry; conditions: O157:H7 ATCC 43894, 72 h, read-out: GI
Escherichia coli [12] = experiment: Antimicrobial activity against Escherichia coli O157:H7 ATCC 43894 assessed as growth inhibition rate at 61.12 mg/l after 72 hr by spectrophotometry; conditions: O157:H7 ATCC 43894, 72 h, read-out: GI
Procedure, shortened: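 Authentic volatiles (>95% purity; 2,4-heptadienal 90%) tested against 18 h subcultures. Growth media: E. coli O157:H7 and S. aureus in tryptic soy broth at 37 °C; L. monocytogenes in tryptic soy broth at 30 °C; V. parahaemolyticus in tryptic soy broth + 3% NaCl at 37 °C; S. typhimurium in nutrient broth at 30 °C. Bioscreen C OD every 24 h for 72 h versus 10% Tween 80 control.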

Escherichia coli [13] = experiment: Antimicrobial activity against Escherichia coli O157:H7 ATCC 43894 assessed as growth inhibition rate at 43 mg/l after 72 hr by spectrophotometry; conditions: O157:H7 ATCC 43894, 72 h, read-out: GI
Staphylococcus aureus [14] = experiment: Antimicrobial activity against Staphylococcus aureus ATCC 25923 assessed as growth inhibition rate at 247 mg/l after 72 hr by spectrophotometry; conditions: ATCC 25923, 72 h, read-out: GI
Escherichia coli [15] = experiment: Antimicrobial activity against Escherichia coli O157:H7 ATCC 43894 assessed as growth inhibition rate at 6.12 mg/l after 72 hr by spectrophotometry; conditions: O157:H7 ATCC 43894, 72 h, read-out: GI
Staphylococcus aureus [16] = experiment: Antimicrobial activity against Staphylococcus aureus ATCC 25923 assessed as growth inhibition rate at 215.04 mg/l after 72 hr by spectrophotometry; conditions: ATCC 25923, 72 h, read-out: GI
Staphylococcus aureus [17] = experiment: Antimicrobial activity against Staphylococcus aureus ATCC 25923 assessed as growth inhibition rate at 61.12 mg/l after 72 hr by spectrophotometry; conditions: ATCC 25923, 72 h, read-out: GI
Vibrio parahaemolyticus [18] = experiment: Antimicrobial activity against Vibrio parahaemolyticus ATCC 33844 assessed as growth inhibition rate at 247 mg/l after 72 hr by spectrophotometry; conditions: ATCC 33844, 72 h, read-out: GI
Bacillus cereus [19] = experiment: Antimicrobial activity against Bacillus cereus ATCC 11778 assessed as growth inhibition rate at 43 mg/l after 72 hr by spectrophotometry; conditions: ATCC 11778, 72 h, read-out: GI; procedure, shortened: as §1
Bacillus cereus [20] = experiment: Antimicrobial activity against Bacillus cereus ATCC 11778 assessed as growth inhibition rate at 21.52 mg/l after 72 hr by spectrophotometry; conditions: ATCC 11778, 72 h, read-out: GI; procedure, shortened: as §1
Escherichia coli [21] = experiment: Antimicrobial activity against Escherichia coli O157:H7 ATCC 43894 assessed as growth inhibition rate at 247 mg/l after 72 hr by spectrophotometry; conditions: O157:H7 ATCC 43894, 72 h, read-out: GI
Salmonella typhimurium [22] = experiment: Antimicrobial activity against Salmonella enterica subsp. enterica serovar Typhimurium ATCC 14028 assessed as growth inhibition rate at 247 mg/l after 72 hr by spectrophotometry; conditions: ATCC 14028, 72 h, read-out: GI; procedure, shortened: as §2
Listeria monocytogenes [23] = experiment: Antimicrobial activity against Listeria monocytogenes ATCC 19111 assessed as growth inhibition rate at 215.04 mg/l after 72 hr by spectrophotometry; conditions: ATCC 19111, 72 h, read-out: GI; procedure, shortened: as §3
Listeria monocytogenes [24] = experiment: Antimicrobial activity against Listeria monocytogenes ATCC 19111 assessed as growth inhibition rate at 107.52 mg/l after 72 hr by spectrophotometry; conditions: ATCC 19111, 72 h, read-out: GI; procedure, shortened: as §3
Vibrio parahaemolyticus [25] = experiment: Antimicrobial activity against Vibrio parahaemolyticus ATCC 33844 assessed as growth inhibition rate at 215.04 mg/l after 72 hr by spectrophotometry; conditions: ATCC 33844, 72 h, read-out: GI
Staphylococcus aureus [26] = experiment: Antimicrobial activity against Staphylococcus aureus ATCC 25923 assessed as growth inhibition rate at 21.52 mg/l after 72 hr by spectrophotometry; conditions: ATCC 25923, 72 h, read-out: GI
Vibrio parahaemolyticus [27] = experiment: Antimicrobial activity against Vibrio parahaemolyticus ATCC 33844 assessed as growth inhibition rate at 61.12 mg/l after 72 hr by spectrophotometry; conditions: ATCC 33844, 72 h, read-out: GI
Vibrio parahaemolyticus [28] = experiment: Antimicrobial activity against Vibrio parahaemolyticus ATCC 33844 assessed as growth inhibition rate at 21.52 mg/l after 72 hr by spectrophotometry; conditions: ATCC 33844, 72 h, read-out: GI
Listeria monocytogenes [29] = experiment: Antimicrobial activity against Listeria monocytogenes ATCC 19111 assessed as growth inhibition rate at 43 mg/l after 72 hr by spectrophotometry; conditions: ATCC 19111, 72 h, read-out: GI; procedure, shortened: as §3
Listeria monocytogenes [30] = experiment: Antimicrobial activity against Listeria monocytogenes ATCC 19111 assessed as growth inhibition rate at 6.12 mg/l after 72 hr by spectrophotometry; conditions: ATCC 19111, 72 h, read-out: GI; procedure, shortened: as §3
Bacillus cereus [31] = experiment: Antimicrobial activity against Bacillus cereus ATCC 11778 assessed as growth inhibition rate at 247 mg/l after 72 hr by spectrophotometry; conditions: ATCC 11778, 72 h, read-out: GI; procedure, shortened: as §1

SMILES: CCC/C=C/C=O
- inhibition of growth at 215.04 µg/mL (Bacillus cereus [1]): 100%
- inhibition of growth at 107.52 µg/mL (Bacillus cereus [2]): 100%
- inhibition of growth at 61.12 µg/mL (Bacillus cereus [3]): 98.7%
- inhibition of growth at 107.52 µg/mL (Salmonella typhimurium [4]): 98.9%
- inhibition of growth at 215.04 µg/mL (Salmonella typhimurium [5]): 99.4%
- inhibition of growth at 61.12 µg/mL (Salmonella typhimurium [6]): 98.5%
- inhibition of growth at 21.52 µg/mL (Salmonella typhimurium [7]): 63%
- inhibition of growth at 6.12 µg/mL (Salmonella typhimurium [8]): 47.1%
- inhibition of growth at 6.12 µg/mL (Vibrio parahaemolyticus [9]): 84.7%
- inhibition of growth at 247 µg/mL (Listeria monocytogenes [10]): 99.7%
- inhibition of growth at 107.52 µg/mL (Escherichia coli [11]): 89.9%
- inhibition of growth at 61.12 µg/mL (Escherichia coli [12]): 47.5%
- inhibition of growth at 43 µg/mL (Escherichia coli [13]): 25.5%
- inhibition of growth at 247 µg/mL (Staphylococcus aureus [14]): 100%
- inhibition of growth at 6.12 µg/mL (Escherichia coli [15]): 7.3%
- inhibition of growth at 215.04 µg/mL (Staphylococcus aureus [16]): 100%
- inhibition of growth at 61.12 µg/mL (Staphylococcus aureus [17]): 72.6%
- inhibition of growth at 247 µg/mL (Vibrio parahaemolyticus [18]): 100%
- inhibition of growth at 43 µg/mL (Bacillus cereus [19]): 91.8%
- inhibition of growth at 21.52 µg/mL (Bacillus cereus [20]): 91.3%
- inhibition of growth at 247 µg/mL (Escherichia coli [21]): 99.9%
- inhibition of growth at 247 µg/mL (Salmonella typhimurium [22]): 98.7%
- inhibition of growth at 215.04 µg/mL (Listeria monocytogenes [23]): 99.8%
- inhibition of growth at 107.52 µg/mL (Listeria monocytogenes [24]): 99.4%
- inhibition of growth at 215.04 µg/mL (Vibrio parahaemolyticus [25]): 99.8%
- inhibition of growth at 21.52 µg/mL (Staphylococcus aureus [26]): 28.7%
- inhibition of growth at 61.12 µg/mL (Vibrio parahaemolyticus [27]): 99.8%
- inhibition of growth at 21.52 µg/mL (Vibrio parahaemolyticus [28]): 99.6%
- inhibition of growth at 43 µg/mL (Listeria monocytogenes [29]): 45.3%
- inhibition of growth at 6.12 µg/mL (Listeria monocytogenes [30]): 31%
- inhibition of growth at 247 µg/mL (Bacillus cereus [31]): 98.8%
